# Experimental data collected from several papers.
# Protocols differ between the studies behind these lines.
# ABCB1: ATP-dependent translocase ABCB1 (ABCB1, Homo sapiens, UniProt P08183)
# SLC47A2: Multidrug and toxin extrusion protein 2 (SLC47A2, Homo sapiens, UniProt Q86VL8)
Compound,target,test,test system,conditions,quantity,value
CCc1cc(/C(C)=N/OCc2ccc(C3CCCCC3)c(C(F)(F)F)c2)ccc1CN1CC(C(=O)O)C1,"Cytochrome P450 2A6 (CYP2A6, Homo sapiens, UniProt P11509)","enzyme activity, inhibitor","human, liver microsomes","200 µM, 20 min",inhibition,30.6%
CC1(C)CCC2(CC1)N[C@@H](C(=O)N[C@@H]1CC[C@@H](C(N)=O)OC1)[C@H](c1ccnc(Cl)c1F)[C@]21C(=O)Nc2cc(Cl)ccc21,ABCB1,,Caco-2,"3 µM, 2 h",efflux ratio,14.1
CN(C(=O)n1cnc(-c2ccc[n+]([O-])c2)c1)C1CCCCC1,SLC47A2,"transporter uptake, inhibitor",MDCK-II,0.3 µg/mL,inhibition,12%
O=C(O)CSc1nnc(Br)n1-c1ccc(C2CC2)c2ccccc12,SLC47A2,"transporter uptake, inhibitor",HEK293,"100 µM, 2 min",inhibition,-9%
COCCc1ccc(OCC(O)CNC(C)C)cc1 (stereo not shown),ABCB1,,MDCK-MDR1,5 µM,efflux ratio,0.981
Cc1cc(Nc2ncnc3ccc(NC4=NC(C)(C)CO4)cc23)ccc1Oc1ccn2ncnc2c1,ABCB1,,"MDCK-MDR1, Caco-2","1 µM, 1 h, pH 7.4",efflux ratio,9.48
C[C@]12CCCN1CC1=NNC(=O)c3cc(F)cc4[nH]c2c1c34,ABCB1,,MDCK-MDR1,10 µM,Papp A→B,25.5 ×10⁻⁶ cm/s
CC[C@H](C)C(=O)N1CCC(NC(=O)Nc2ccc(OC(F)(F)F)c(F)c2)CC1,ABCB1,"transporter efflux, inhibitor, fluorescence",,10 µM,inhibition,< 25%
C=C[C@H]1C[N@@]2CC[C@H]1C[C@@H]2[C@@H](O)c1ccnc2ccc(OC)cc12,ABCB1,,MDCK-MDR1,5 µM,Papp B→A,40.6 ×10⁻⁶ cm/s
C[C@H]1O[C@@H](O[C@H]2[C@@H](O)C[C@H](O[C@H]3[C@@H](O)C[C@H](O[C@H]4CC[C@@]5(C)[C@H](CC[C@@H]6[C@@H]5C[C@@H](O)[C@]5(C)[C@@H](C7=CC(=O)OC7)CC[C@]65O)C4)O[C@@H]3C)O[C@@H]2C)C[C@H](O)[C@@H]1O,ABCB1,,"human, plasma","oral, 0.5 mg",Cmax,1.99 ng/mL
